The list is not random: actives were taken first. Their share in the collection is about 2.9%.
E coli RNAP = Escherichia coli RNA polymerase inhibition. E. coli RNA polymerase, fluorescence transcription assay. P0A8V2. inhibition, %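 (tested at 10 µM)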. AID 559. actives 0.2% (n = 62,000); in the data active means inhibition above about 20%;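 further: 0% = enzyme without compound and 100% = no enzyme blank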
tolC growth inh = blocks growth of E. coli BW25113 tolC mutant; growth inhibition, % at 10 µM (by protocol); OD615; actives 2.2% (n = 65,000);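 active means growth inhibition at or above a cutoff equal to the mean over every tested compound plus 3 SD, cut at about 60% in these data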;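 further: growth measured after 20 h incubation at 37 °C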
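signal = optical density read at 615 nm | test system = E. coli ΔtolC::kan strain BW25113 | timing = 20 h compound exposure of bacteria at 37 °C | buffer or medium = LB medium plus 50 µg/mL kanamycin | compound dosing = 10 µM final, single dose | evaluation = % inhibition of E. coli growth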
Cdc25B block = inhibitors of human Cdc25B phosphatase. P30305. recombinant Cdc25B, OMFP fluorescence Ex485/Em525. inhibition, %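 (compounds tested at 10 µM final in the well)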. actives 0.1% (n = 65,000). AID 368; in the data active means inhibition above about 50%
Hsp90 block = displaces geldanamycin probe from tumor Hsp90; NCI-N417 lysate Hsp90, Cy3B-geldanamycin FP displacement; P07900; inhibition, % at 30 µM; actives 0.35% (n = 64,000);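 active means inhibition above 50%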;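 further: 0% = tracer plus lysate wells and 100% = tracer alone without lysate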
DUSP1 inh = human dual specificity phosphatase 1 inhibition | recombinant MKP-1, OMFP hydrolysis fluorescence | AID 374 | P28562 | actives 0.15% (n = 65,000) | inhibition, %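 (compounds tested at a single concentration somewhere between 10 and 100 µM)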;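 active means inhibition above about 50%, limit read from the data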;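 further: 0% = DMSO max control wells and 100% = wells with enzyme stopped by NaOH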
Target sequence (P28562 whole entry, looked up): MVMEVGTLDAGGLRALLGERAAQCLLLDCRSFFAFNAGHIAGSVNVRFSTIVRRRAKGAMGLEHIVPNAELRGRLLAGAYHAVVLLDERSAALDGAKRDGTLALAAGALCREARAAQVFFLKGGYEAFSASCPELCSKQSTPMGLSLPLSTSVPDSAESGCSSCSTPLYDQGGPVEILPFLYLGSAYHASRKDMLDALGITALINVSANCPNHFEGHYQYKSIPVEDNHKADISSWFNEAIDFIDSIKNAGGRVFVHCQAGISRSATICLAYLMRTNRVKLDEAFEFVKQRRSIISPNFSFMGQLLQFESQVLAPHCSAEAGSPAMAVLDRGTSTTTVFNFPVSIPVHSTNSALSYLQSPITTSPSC
BAP1 inh = blocks human BAP1 ubiquitin-AMC hydrolysis; Q92560; recombinant BAP1, Ub-AMC hydrolysis fluorescence kinetic; active compounds read low; calls only at 20 µM; actives 0.48% (n = 72,000);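 active means activity remaining at or below 50% of control, provided the compound also passes the data quality filters; inactive means the rest, including low values that fail the filters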;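 further: 100% = DMSO wells rate and 0% = substrate alone blank rate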
Active calls of the source: *; i = inactive; / = not tested or not shown.

SMILES | E coli RNAP | tolC growth inh | Cdc25B block | Hsp90 block | DUSP1 inh | BAP1 inh
O=c1cc[nH]cc1[N+](=O)[O-] | / | / | / | / | / | i
CCOC(=O)c1ccc(NC(=O)CCc2c[nH]c3ccccc23)cc1 | / | / | / | / | / | i
O=S(=O)(Cc1ccc(Cl)cc1)Nc1ccc2c(c1)OCO2 | 8.7 | 24.1 | -1.7 | 56.3* | -3.4 | i
CCOc1ccc(NC(=NS(=O)(=O)c2ccccc2)Nc2nc(C)cc(C)n2)cc1 | / | / | / | / | / | i
CC(C)c1ccccc1OCC(=O)NCCc1nc2ccccc2[nH]1 | / | / | / | / | / | i
O=C(CSc1ncnc2c1oc1ccccc12)N1CCCc2ccccc21 | 5.0 | 63.0* | 1.7 | -11.6 | 13.7 | i
CCOC(=O)c1cnc(-n2nc(C)cc2C)nc1NC(C)c1ccccc1 (stereo not drawn) | 9.3 | 100.0* | 5.5 | 1.9 | 4.3 | i
Fc1cccc(Cl)c1Cn1nnc(-c2ccc3c(c2)OCO3)n1 | 9.1 | 62.8* | -2.7 | 1.2 | 7.2 | i
CCOC(=O)c1cnc(-n2nc(C)cc2C)nc1NCc1ccccc1 | -0.5 | 100.0* | 3.8 | 7.3 | -0.7 | i
O=C(NCCCN1CCOCC1)NC12CC3CC(CC(C3)C1)C2 | 63.9* | -9.6 | -9.9 | -4.6 | 2.4 | i
CCOC(=O)c1cnc(NCc2ccccc2)nc1C | 3.9 | 8.6 | 1.5 | -6.1 | -18.5 | i
Cc1nc2ccc3nc(NC(=O)C4COc5ccccc5O4)sc3c2s1 (stereo not drawn) | 8.1 | 11.1 | -1.7 | -3.4 | 34.2 | i
Cc1ccc2oc(N)nc2c1 | / | / | / | / | / | i
COC(=O)C1=C(C(=O)OC)SC(=C2C(=S)C(C)(C)N(C(=O)Cc3ccccc3)c3ccc(OC)cc32)S1 | / | / | / | / | / | i
CC1CCCc2sc3nc(NCc4ccco4)n4ncnc4c3c21 (stereo not drawn) | 4.9 | 81.2* | -1.4 | -6.4 | 14.3 | i
C/C(O)=c1/ccc2cccc3nc(C)nc1c23 | 1.4 | 73.4* | 11.6 | 15.0 | 27.5 | i
CCCOC(=O)C1=C(C)NC2=C(C(=O)CC(C)(C)C2)C1c1cc(OC)c(OC)cc1[N+](=O)[O-] (stereo not drawn) | / | / | / | / | / | i
Cc1cccc(Cc2c(C)nc3c(C(=O)NCc4ccco4)cnn3c2C)c1 | 1.4 | 75.2* | -20.0 | -2.7 | 18.7 | /
Clc1ccc(Cn2ncc3c(N4CCCCC4)ncnc32)c(Cl)c1 | 10.3 | 73.5* | -1.3 | 1.2 | -4.6 | i
COc1ccccc1-c1nnc2n1N=C(c1ccc(O)c(O)c1)CS2 | 2.8 | 21.5 | -8.1 | 65.5* | -0.9 | i
COC(=O)c1ccc(NC(=O)CN2CCN(c3cccc(Cl)c3)CC2)cc1 | 6.1 | 75.0* | -7.7 | -1.2 | 24.4 | i
CCN(CC)S(=O)(=O)c1ccc(C(=O)Nc2nnc(C(C)C)s2)cc1 | 5.2 | 9.6 | -23.8 | -1.1 | 8.2 | i
CCCCCOC(=O)c1ccc(NC(=O)c2ccco2)cc1 | 5.2 | 98.6* | -4.5 | -4.0 | 19.1 | i
O=C(NCCNC(=O)c1ccccc1O)c1ccccc1O | / | / | / | / | / | i
O=C(CCNc1ccc(F)c(Cl)c1)c1ccco1 | 4.4 | 8.5 | -0.1 | -0.5 | 13.2 | i
SMILES | E coli RNAP | tolC growth inh | Cdc25B block | Hsp90 block | DUSP1 inh | BAP1 inh
Cc1ccc(-c2nnn(CC(=O)N(Cc3ccco3)C(C(=O)NC(C)(C)C)c3cccs3)n2)o1 (stereo not drawn) | 4.8 | 74.5* | 7.0 | -2.8 | 16.3 | i
O=C1c2[nH]nc(-c3ccccc3O)c2C(c2ccccc2)N1Cc1ccco1 (stereo not drawn) | -8.5 | 98.3* | 5.6 | 0.8 | 4.2 | i
Brc1cccc(-c2n[nH]c(-c3ccccc3)n2)c1 | 5.3 | 97.5* | -2.0 | 0.7 | 31.1 | i
COc1ccc(C2CC(C(F)(F)F)n3ncc(C(=O)Nc4ccc5c(c4)OCO5)c3N2)cc1 (stereo not drawn) | / | / | / | / | / | i
COCCOC(=O)c1ccc(NC(=O)CN2C(=O)c3ccccc3C2=O)cc1 | / | / | / | / | / | i
Cc1cc(Cl)ccc1NC(=O)CSc1nnc(-c2ccncc2)n1Cc1ccco1 | 5.8 | 5.7 | -14.0 | / | 13.9 | /
Cc1cccc2cc(CN(Cc3ccc(F)cc3)Cc3nnnn3C3CCCC3)c(=O)[nH]c12 | -4.2 | -0.5 | -16.1 | -2.9 | 26.4 | i
COc1ccc(-c2cn3c(C)c(C(=O)Nc4cccc(C)n4)sc3n2)cc1 | 10.0 | 3.6 | -13.0 | -3.7 | 51.1* | i

High-throughput results as filed in PubChem BioAssay.
